From ChEMBL document CHEMBL4513216, “Probing the Open Global Health Chemical Diversity Library for Multistage-Active Starting Points for Next-Generation Antimalarials” (ACS Infect Dis, 2020) come the findings set out here.

A short description of the data set: Toxicity liver stage against HepG2, at 10uM. In kind it is cell-based. Details: test concentration 10 uM, cell line HepG2-A16-CD81EGFP. As to conditions: human, HepG2-A16-CD81EGFP cells; read-out: INHIBITION
An outline of the steps: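 Uninfected HepG2-A16-CD81EGFP cells, 3 × 10^3 per well, 1536-well, plated on prespotted compound at 10 μM final, parasite-free screening media added to match infected plates; puromycin 10 μM positive, DMSO 0.5% negative; run in parallel with 48 h PbLuc assay at 37 °C, 5% CO2; viability by CellTiter-Glo luminescence, normalized to controls.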
As to `CN1CC=C(c2noc(CCC(=O)N3CCCC3)n2)CC1`, the cytotoxicity at 10 µM was determined as 4.87%.
As for `COc1ccc(NC(=O)N2CCCC2c2ccco2)c(OC)c1` (stereo not drawn), the cytotoxicity at 10 µM was determined as 10.8%.
With `CCOC(=O)c1nc(COc2c(C)occc2=O)no1`, the cytotoxicity at 10 µM stood at 3.79%.
As for `N#Cc1ccccc1NC(=O)C1CN(C(=O)c2ccc3c(c2)OCO3)C1`, the cytotoxicity at 10 µM was -8.64%.
With `Cc1nc(NC2CCCC2)c2c(n1)c(C)nn2C`, the cytotoxicity at 10 µM stood at 14.1%.
With `CCn1nc(C)c(CNC(=O)c2nnc3ccc(OC)cc3n2)c1C` the figure was 6.58%; with `Cc1nn(C)c2cnn(CCCNS(=O)(=O)Cc3ccccc3)c12`, 0.999%.
The same measure for `CC(=O)N1CCC(c2cncc(N3CCOCC3)n2)CC1`: 3.66%.
With `O=C1CCC[C@]2(CN(S(=O)(=O)N3CCOCC3)C[C@H]2c2cccnc2)N1` the figure was -0.701%; with `CC(=O)N1CCC(c2cncc(Oc3ccccc3)n2)CC1`, 6.05%.
In the case of `NCCn1nc(C2CCN(C(=O)CC3CCCCC3)C2)c2nccnc21` (stereo not drawn), the cytotoxicity at 10 µM is -0.645%.
As for `Cc1nc2n(n1)CC(Nc1ncnc3c1CCC3)CC2` (stereo not drawn), the cytotoxicity at 10 µM was -44.1%.
The same measure for `CC(C#N)CN(C)Cc1c(Cl)ccc2cccnc12` (stereo not drawn): -39%; for `CC(C)n1nnnc1-c1ccc(NC(=O)CC(F)(F)F)cc1F`: 6.62%; for `Cc1nnc(N2CCNCC2)c(C(N)=O)c1C`: 3.52%.
With `CCOc1cccc(NC(=O)Cc2cccc(O)c2)n1` the figure was -0.116%.
The same measure for `CC(c1ccc(F)c(F)c1)N(C)CCS(=O)(=O)CCC(N)=O` (stereo not drawn): -52.2%; for `Cc1cc(C(=O)N2CCn3cc(CN(C)C)nc3C2)no1`: -80.5%; for `CC1=N[C@@]2(CC[C@@H]3CN(S(=O)(=O)C4CC4)C[C@@H]32)C(=O)N1CC(C)C`: -76.8%.
Consider `O=C1CC(c2ccncc2)C2(CCN(C(=O)c3ccnnc3)CC2)N1` (stereo not drawn), for which the cytotoxicity at 10 µM was -80.4%.
The same measure for `Cc1noc([C@@H]2CCO[C@@H]3CCN(Cc4nccs4)C[C@@H]32)n1`: -75.8%.
With `COCC(=O)N1CC[C@@H](N2CCN(C)CC2)[C@@H]1Cc1ccccc1` the figure was -66.1%.
Regarding `Cn1cccc1C(=O)N1CC[C@H]2C[C@@H](c3ccncn3)O[C@@H]2C1`, the cytotoxicity at 10 µM is 0.77%.
With `Fc1cnc(N2CCOCC3(CCCN(c4nncs4)C3)C2)nc1` (stereo not drawn) the figure was 2.01%.
On to `Cc1ccc(C(=O)N2C[C@@H](OCC3CCOCC3)[C@H]3OCCC[C@H]32)o1`, for which the cytotoxicity at 10 µM was -3.55%.
The same measure for `O=C(c1ccc2nccnc2c1)N1CCN(CCO)[C@@H]2CS(=O)(=O)C[C@@H]21`: -10.4%; for `O=C(Cc1ccc(O)c(F)c1)N1CCC2(CCNCC2)CC1`: -7.43%.
The same measure for `CC(C)(C)NC(=O)[C@@H]1Cc2ccccc2CN1Cc1cccs1`: -2.14%; for `CC(C)c1nc(CN(C)C(=O)c2ccccc2C2CCNC2)cs1` (stereo not drawn): 4.46%; for `CN1CC2(CCN(C(=O)Cc3ccc(O)c(F)c3)CC2)CC1=O`: 1.87%.
Consider `O=C(O)C1c2nc[nH]c2CCN1CC(c1ccccc1)c1ccccc1` (stereo not drawn), for which the cytotoxicity at 10 µM was -7.97%.
For `CNC(=O)C1CN(c2ccc(F)cc2)CCN1` (stereo not drawn), the cytotoxicity at 10 µM was determined as 7.9%.
`CCn1nc(C)c(CN(CCCOC)Cc2ccccn2)c1C`: the cytotoxicity at 10 µM turned out to be 5.23%.
`COCCN(C)C[C@@H]1CCC[C@@H]2CN(c3cc(OC)ncn3)C[C@@H]21`: the cytotoxicity at 10 µM came out at 1.75%.
As to `Cn1cc(C(=O)N2CC[C@@H]3[C@@H]2CCN3Cc2cccc(C#N)c2)cn1`, the cytotoxicity at 10 µM is -71.3%.
With `CCN(CC)c1ncnc2c1CCN(CC1CCOCC1)CC2` the figure was -81.5%.
The same measure for `CCN1C[C@H]2[C@@H](C1)N(S(=O)(=O)c1ccccc1)CC[C@H]2OC`: -75.3%; for `CN(C)C(=O)CN1C[C@H]2CC[C@@H](C1)N(Cc1ccccc1C#N)C2`: -0.898%.
